Results published in ChEMBL document CHEMBL5550111, “Design, synthesis and biological evaluation of aryloxy thiophosphoramidate triesters of anticancer nucleoside analogues” (Bioorg Med Chem, 2024).

Experiments:
[1] = system: RT112/84; test: Cytotoxicity against human RT112/84 cells assessed as maximum inhibition of cell viability upto 198 uM incubated for 72 hrs by MTS assay relative to control; assay type: functional; conditions: up to 198 µM
How it was run: (§1)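 Cells seeded at 0.5 to 100 × 10^3 per well the day before drug addition, then exposed to compound for 72 h. MTS added afterwards, with a further 4 h at 37 °C, and absorbance read. Tested in duplicate at 9 serial 3.16-fold dilutions, top concentration 198 μM. MI% is the maximum inhibition of viability across the tested range.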

[2] = system: RT112/84; test: Cytotoxicity against human RT112/84 cells assessed as inhibition of cell viability incubated for 72 hrs by MTS assay; assay type: functional, cell-based; conditions: RT112/84, 72 h
How it was run: (§2)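 Cells seeded at 0.5 to 100 × 10^3 per well the day before treatment, then exposed for 72 h to 9 serial concentrations (3.16-fold dilutions, top 198 μM), in duplicate. MTS added for a final 4 h at 37 °C and absorbance read. IC50 is the concentration giving 50% loss of viability. MI% is the maximum inhibition over the tested range.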

[3] = system: NCI-H1975; test: Cytotoxicity against human NCI-H1975 cells assessed as maximum inhibition of cell viability upto 198 uM incubated for 72 hrs by MTS assay relative to control; assay type: functional; conditions: up to 198 µM; how it was run: as §1
[4] = system: OVCAR-3; test: Cytotoxicity against human OVCAR-3 cells assessed as inhibition of cell viability incubated for 72 hrs by MTS assay; assay type: functional, cell-based; conditions: OVCAR-3, 72 h; how it was run: as §2
[5] = system: SK-MES-1; test: Cytotoxicity against human SK-MES-1 cells assessed as maximum inhibition of cell viability upto 198 uM incubated for 72 hrs by MTS assay relative to control; assay type: functional; conditions: up to 198 µM; how it was run: as §1
[6] = system: MIA PaCa-2; test: Cytotoxicity against human MIA PaCa-2 cells assessed as inhibition of cell viability incubated for 72 hrs by MTS assay; assay type: functional, cell-based; conditions: MIA PaCa-2, 72 h; how it was run: as §2
[7] = system: RPMI-8226; test: Cytotoxicity against human RPMI-8226 cells assessed as inhibition of cell viability incubated for 72 hrs by MTS assay; assay type: functional, cell-based; conditions: RPMI-8226, 72 h; how it was run: as §2
[8] = system: HepG2; test: Cytotoxicity against human HepG2 cells assessed as maximum inhibition of cell viability upto 198 uM incubated for 72 hrs by MTS assay relative to control; assay type: functional; conditions: up to 198 µM; how it was run: as §1
[9] = system: HT-29; test: Cytotoxicity against human HT-29 cells assessed as inhibition of cell viability incubated for 72 hrs by MTS assay; assay type: functional, cell-based; conditions: HT-29, 72 h; how it was run: as §2
[10] = system: RPMI-8226; test: Cytotoxicity against human RPMI-8226 cells assessed as maximum inhibition of cell viability upto 198 uM incubated for 72 hrs by MTS assay relative to control; assay type: functional; conditions: up to 198 µM; how it was run: as §1
[11] = system: SK-MES-1; test: Cytotoxicity against human SK-MES-1 cells assessed as inhibition of cell viability incubated for 72 hrs by MTS assay; assay type: functional, cell-based; conditions: SK-MES-1, 72 h; how it was run: as §2
[12] = system: OVCAR-3; test: Cytotoxicity against human OVCAR-3 cells assessed as maximum inhibition of cell viability upto 198 uM incubated for 72 hrs by MTS assay relative to control; assay type: functional; conditions: up to 198 µM; how it was run: as §1
[13] = system: MIA PaCa-2; test: Cytotoxicity against human MIA PaCa-2 cells assessed as maximum inhibition of cell viability upto 198 uM incubated for 72 hrs by MTS assay relative to control; assay type: functional; conditions: up to 198 µM; how it was run: as §1
[14] = system: COLO 205; test: Cytotoxicity against human COLO 205 cells assessed as inhibition of cell viability incubated for 72 hrs by MTS assay; assay type: functional, cell-based; conditions: COLO 205, 72 h; how it was run: as §2
[15] = system: HepG2; test: Cytotoxicity against human HepG2 cells assessed as inhibition of cell viability incubated for 72 hrs by MTS assay; assay type: functional, cell-based; conditions: HepG2, 72 h; how it was run: as §2
[16] = system: HT-29; test: Cytotoxicity against human HT-29 cells assessed as maximum inhibition of cell viability upto 198 uM incubated for 72 hrs by MTS assay relative to control; assay type: functional; conditions: up to 198 µM; how it was run: as §1
[17] = system: BXPC-3; test: Cytotoxicity against human BXPC-3 cells assessed as inhibition of cell viability incubated for 72 hrs by MTS assay; assay type: functional, cell-based; conditions: BXPC-3, 72 h; how it was run: as §2
[18] = system: A2780; test: Cytotoxicity against human A2780 cells assessed as maximum inhibition of cell viability upto 198 uM incubated for 72 hrs by MTS assay relative to control; assay type: functional; conditions: up to 198 µM; how it was run: as §1
[19] = system: PANC-1; test: Cytotoxicity against human PANC-1 cells assessed as maximum inhibition of cell viability upto 198 uM incubated for 72 hrs by MTS assay relative to control; assay type: functional; conditions: up to 198 µM; how it was run: as §1
[20] = system: MOLT-4; test: Cytotoxicity against human MOLT-4 cells assessed as inhibition of cell viability incubated for 72 hrs by MTS assay; assay type: functional, cell-based; conditions: MOLT-4, 72 h; how it was run: as §2
[21] = system: CAKI-2; test: Cytotoxicity against human CAKI-2 cells assessed as inhibition of cell viability incubated for 72 hrs by MTS assay; assay type: functional, cell-based; conditions: CAKI-2, 72 h; how it was run: as §2
[22] = system: K562; test: Cytotoxicity against human K562 cells assessed as inhibition of cell viability incubated for 72 hrs by MTS assay; assay type: functional, cell-based; conditions: K562, 72 h; how it was run: as §2
[23] = system: A498; test: Cytotoxicity against human A498 cells assessed as inhibition of cell viability incubated for 72 hrs by MTS assay; assay type: functional, cell-based; conditions: A498, 72 h; how it was run: as §2
[24] = Cytotoxicity against human ACHN-luc2 cells assessed as inhibition of cell viability incubated for 72 hrs by MTS assay; assay type: functional, cell-based; conditions: ACHN-luc2, 72 h; how it was run: as §2
[25] = system: A2780; test: Cytotoxicity against human A2780 cells assessed as inhibition of cell viability incubated for 72 hrs by MTS assay; assay type: functional, cell-based; conditions: A2780, 72 h; how it was run: as §2
[26] = system: MDA-MB-231; test: Cytotoxicity against human MDA-MB-231 cells assessed as maximum inhibition of cell viability upto 198 uM incubated for 72 hrs by MTS assay relative to control; assay type: functional; conditions: up to 198 µM; how it was run: as §1
[27] = system: PC-3; test: Cytotoxicity against human PC-3 cells assessed as inhibition of cell viability incubated for 72 hrs by MTS assay; assay type: functional, cell-based; conditions: PC-3, 72 h; how it was run: as §2
[28] = system: HL-60; test: Cytotoxicity against human HL-60 cells assessed as maximum inhibition of cell viability upto 198 uM incubated for 72 hrs by MTS assay relative to control; assay type: functional; conditions: up to 198 µM; how it was run: as §1
[29] = system: KG-1; test: Cytotoxicity against human KG-1 cells assessed as maximum inhibition of cell viability upto 198 uM incubated for 72 hrs by MTS assay relative to control; assay type: functional; conditions: up to 198 µM; how it was run: as §1
[30] = Cytotoxicity against human T24/83 cells assessed as maximum inhibition of cell viability upto 198 uM incubated for 72 hrs by MTS assay relative to control; assay type: functional; conditions: up to 198 µM; how it was run: as §1
[31] = system: RL; test: Cytotoxicity against human RL cells assessed as inhibition of cell viability incubated for 72 hrs by MTS assay; assay type: functional, cell-based; how it was run: as §2
[32] = system: MOLT-4; test: Cytotoxicity against human MOLT-4 cells assessed as maximum inhibition of cell viability upto 198 uM incubated for 72 hrs by MTS assay relative to control; assay type: functional; conditions: up to 198 µM; how it was run: as §1
[33] = Cytotoxicity against human T24/83 cells assessed as inhibition of cell viability incubated for 72 hrs by MTS assay; assay type: functional, cell-based; conditions: T24/83, 72 h; how it was run: as §2
[34] = system: HL-60; test: Cytotoxicity against human HL-60 cells assessed as inhibition of cell viability incubated for 72 hrs by MTS assay; assay type: functional, cell-based; conditions: HL-60, 72 h; how it was run: as §2
[35] = Cytotoxicity against human ACHN-luc2 cells assessed as maximum inhibition of cell viability upto 198 uM incubated for 72 hrs by MTS assay relative to control; assay type: functional; conditions: up to 198 µM; how it was run: as §1
[36] = system: BXPC-3; test: Cytotoxicity against human BXPC-3 cells assessed as maximum inhibition of cell viability upto 198 uM incubated for 72 hrs by MTS assay relative to control; assay type: functional; conditions: up to 198 µM; how it was run: as §1
[37] = system: CAKI-2; test: Cytotoxicity against human CAKI-2 cells assessed as maximum inhibition of cell viability upto 198 uM incubated for 72 hrs by MTS assay relative to control; assay type: functional; conditions: up to 198 µM; how it was run: as §1
[38] = system: PANC-1; test: Cytotoxicity against human PANC-1 cells assessed as inhibition of cell viability incubated for 72 hrs by MTS assay; assay type: functional, cell-based; conditions: PANC-1, 72 h; how it was run: as §2
[39] = system: A498; test: Cytotoxicity against human A498 cells assessed as maximum inhibition of cell viability upto 198 uM incubated for 72 hrs by MTS assay relative to control; assay type: functional; conditions: up to 198 µM; how it was run: as §1
[40] = system: RL; test: Cytotoxicity against human RL cells assessed as maximum inhibition of cell viability upto 198 uM incubated for 72 hrs by MTS assay relative to control; assay type: functional; conditions: up to 198 µM; how it was run: as §1
[41] = system: KG-1; test: Cytotoxicity against human KG-1 cells assessed as inhibition of cell viability incubated for 72 hrs by MTS assay; assay type: functional, cell-based; conditions: KG-1, 72 h; how it was run: as §2
[42] = system: 5637; test: Cytotoxicity against human 5637 cells assessed as maximum inhibition of cell viability upto 198 uM incubated for 72 hrs by MTS assay relative to control; assay type: functional; conditions: up to 198 µM; how it was run: as §1
[43] = system: MCF7; test: Cytotoxicity against human MCF7 cells assessed as maximum inhibition of cell viability upto 198 uM incubated for 72 hrs by MTS assay relative to control; assay type: functional; conditions: up to 198 µM; how it was run: as §1
[44] = system: PC-3; test: Cytotoxicity against human PC-3 cells assessed as maximum inhibition of cell viability upto 198 uM incubated for 72 hrs by MTS assay relative to control; assay type: functional; conditions: up to 198 µM; how it was run: as §1
[45] = system: K562; test: Cytotoxicity against human K562 cells assessed as maximum inhibition of cell viability upto 198 uM incubated for 72 hrs by MTS assay relative to control; assay type: functional; conditions: up to 198 µM; how it was run: as §1
[46] = system: 5637; test: Cytotoxicity against human 5637 cells assessed as inhibition of cell viability incubated for 72 hrs by MTS assay; assay type: functional, cell-based; conditions: Homo sapiens, 5637, 72 h; how it was run: as §2
[47] = system: COLO 205; test: Cytotoxicity against human COLO 205 cells assessed as maximum inhibition of cell viability upto 198 uM incubated for 72 hrs by MTS assay relative to control; assay type: functional; conditions: up to 198 µM; how it was run: as §1

C[C@H](NP(=O)(OC[C@H]1O[C@@H](n2cc(F)c(=O)[nH]c2=O)C[C@@H]1O)Oc1cccc2ccccc12)C(=O)OCc1ccccc1 (stereo partly drawn) [FOSIFLOXURIDINE NAFALBENAMIDE]
Imax [1]: 77%
IC50 [2]: 320 nM
Imax [3]: 72%
IC50 [4]: 6910 nM
Imax [5]: 77%
IC50 [6]: 1470 nM
IC50 [7]: 5900 nM
Imax [8]: 62%
IC50 [9]: 520 nM
Imax [10]: 93%
IC50 [11]: 320 nM
Imax [12]: 92%
Imax [13]: 96%
IC50 [14]: 140 nM
IC50 [15]: 24500 nM
Imax [16]: 81%

CC(=O)O[C@H]1C(=O)[C@@]2(C)[C@H]([C@H](OC(=O)c3ccccc3)[C@]3(O)C[C@H](OC(=O)[C@H](O)[C@@H](NC(=O)c4ccccc4)c4ccccc4)C(C)=C1C3(C)C)[C@]1(OC(C)=O)CO[C@@H]1C[C@@H]2O [PACLITAXEL]
IC50 [17]: 5 nM
Imax [18]: 72%
Imax [1]: 77%
Imax [19]: 56%
IC50 [20]: 4 nM
IC50 [21]: 10 nM
IC50 [2]: 10 nM
IC50 [22]: 13 nM
IC50 [23]: 20 nM
IC50 [24]: 20 nM
IC50 [25]: 8 nM
Imax [26]: 70%
Imax [3]: 75%
IC50 [4]: 4 nM
IC50 [27]: 10 nM
Imax [28]: 97%
Imax [29]: 79%
Imax [30]: 97%
Imax [5]: 77%
IC50 [6]: 3 nM
IC50 [7]: 2 nM
IC50 [31]: 7 nM
Imax [32]: 99%
Imax [8]: 54%
IC50 [33]: 4 nM
IC50 [9]: 30 nM
IC50 [34]: 12 nM
Imax [35]: 47%
Imax [36]: 85%
Imax [37]: 78%
IC50 [38]: 3 nM
Imax [39]: 74%
Imax [40]: 63%
IC50 [41]: 68 nM
Imax [10]: 95%
Imax [42]: 95%
IC50 [11]: 10 nM
Imax [12]: 59%
Imax [13]: 83%
IC50 [14]: 10 nM
Imax [43]: 75%
Imax [44]: 62%
IC50 [15]: 60 nM
Imax [16]: 79%
Imax [45]: 87%
IC50 [46]: 2 nM
Imax [47]: 90%
